Reference: ChEMBL document CHEMBL1821604, “Anticancer activity and cDNA microarray studies of a (RS)-1,2,3,5-tetrahydro-4,1-benzoxazepine-3-yl]-6-chloro-9H-purine, and an acyclic (RS)-O,N-acetalic 6-chloro-7H-purine” (Eur J Med Chem, 2011)

Tests used:
Type in all cases: functional
HT-29 [1] = assay: Upregulation of COL3A1 gene expression in human HT-29 cells at IC50 after 48 hrs by cDNA microarray technique relative to control
HT-29 [2] = assay: Down regulation of KCNJ16 gene expression in human HT-29 cells at IC50 after 48 hrs by cDNA microarray technique relative to control
Method in brief: (§1)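 Cells (8 × 10⁶) were cultured in DMEM with 10% heat-inactivated FBS at 37 °C under 5% CO₂. They were exposed for 48 h to compound at its IC₅₀, with DMSO-treated parallel cultures as controls (final DMSO ≤0.1% v/v). Total RNA was isolated by trizol/chloroform phase separation, RNeasy column cleanup and on-column DNase, then quantified by OD260/OD280. Expression was profiled by cDNA microarray relative to control.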

MCF7 [3] = assay: Down regulation of C1orf131 gene expression in human MCF7 cells at IC50 after 48 hrs by cDNA microarray technique relative to control
Method in brief: (§2)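 8 × 10⁶ cells exposed 48 h to compound at its IC50 concentration; total RNA isolated with trizol/chloroform and RNeasy columns including on-column DNase step; RNA quantified by OD 260/280; DMSO-treated cultures as control.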

MCF7 [4] = assay: Down regulation of FLJ35954 gene expression in human MCF7 cells at IC50 after 48 hrs by cDNA microarray technique relative to control; method in brief: as §1
MCF7 [5] = assay: Upregulation of CD84 gene expression in human MCF7 cells at IC50 after 48 hrs by cDNA microarray technique relative to control
MCF7 [6] = assay: Down regulation of PCDH20 gene expression in human MCF7 cells at IC50 after 48 hrs by cDNA microarray technique relative to control
MCF7 [7] = assay: Down regulation of SLC16A7 gene expression in human MCF7 cells at IC50 after 48 hrs by cDNA microarray technique relative to control
MCF7 [8] = assay: Upregulation of SPACA3 gene expression in human MCF7 cells at IC50 after 48 hrs by cDNA microarray technique relative to control
HT-29 [9] = assay: Down regulation of P53AIP1 gene expression in human HT-29 cells at IC50 after 48 hrs by cDNA microarray technique relative to control
HT-29 [10] = assay: Down regulation of CDH4 gene expression in human HT-29 cells at IC50 after 48 hrs by cDNA microarray technique relative to control; method in brief: as §2
HT-29 [11] = assay: Down regulation of TMEM27 gene expression in human HT-29 cells at IC50 after 48 hrs by cDNA microarray technique relative to control
HT-29 [12] = assay: Down regulation of SCD4 gene expression in human HT-29 cells at IC50 after 48 hrs by cDNA microarray technique relative to control
MCF7 [13] = assay: Down regulation of AF147723 gene expression in human MCF7 cells at IC50 after 48 hrs by cDNA microarray technique relative to control; method in brief: as §2
HT-29 [14] = assay: Upregulation of PDGFA gene expression in human HT-29 cells at IC50 after 48 hrs by cDNA microarray technique relative to control
HT-29 [15] = assay: Down regulation of TCP10 gene expression in human HT-29 cells at IC50 after 48 hrs by cDNA microarray technique relative to control
MCF7 [16] = assay: Upregulation of CRTAM gene expression in human MCF7 cells at IC50 after 48 hrs by cDNA microarray technique relative to control
MCF7 [17] = assay: Down regulation of DKFZp727G131 gene expression in human MCF7 cells at IC50 after 48 hrs by cDNA microarray technique relative to control; method in brief: as §2
HT-29 [18] = assay: Down regulation of PARK2 gene expression in human HT-29 cells at IC50 after 48 hrs by cDNA microarray technique relative to control
MCF7 [19] = assay: Down regulation of RAC2 gene expression in human MCF7 cells at IC50 after 48 hrs by cDNA microarray technique relative to control
MCF7 [20] = assay: Upregulation of FLJ14075 gene expression in human MCF7 cells at IC50 after 48 hrs by cDNA microarray technique relative to control
HT-29 [21] = assay: Down regulation of PCSK9 gene expression in human HT-29 cells at IC50 after 48 hrs by cDNA microarray technique relative to control
HT-29 [22] = assay: Down regulation of CARHSP1 gene expression in human HT-29 cells at IC50 after 48 hrs by cDNA microarray technique relative to control; method in brief: as §2
HT-29 [23] = assay: Down regulation of BENE gene expression in human HT-29 cells at IC50 after 48 hrs by cDNA microarray technique relative to control; method in brief: as §2
HT-29 [24] = assay: Upregulation of CDH15 gene expression in human HT-29 cells at IC50 after 48 hrs by cDNA microarray technique relative to control
HT-29 [25] = assay: Down regulation of CKLFSF5 gene expression in human HT-29 cells at IC50 after 48 hrs by cDNA microarray technique relative to control; method in brief: as §2
MCF7 [26] = assay: Down regulation of SPINK2 gene expression in human MCF7 cells at IC50 after 48 hrs by cDNA microarray technique relative to control
HT-29 [27] = assay: Upregulation of LAMP3 gene expression in human HT-29 cells at IC50 after 48 hrs by cDNA microarray technique relative to control
HT-29 [28] = assay: Down regulation of ARL10B gene expression in human HT-29 cells at IC50 after 48 hrs by cDNA microarray technique relative to control; method in brief: as §2
HT-29 [29] = assay: Down regulation of LIR9 gene expression in human HT-29 cells at IC50 after 48 hrs by cDNA microarray technique relative to control; method in brief: as §1
HT-29 [30] = assay: Down regulation of LOC203427 gene expression in human HT-29 cells at IC50 after 48 hrs by cDNA microarray technique relative to control
HT-29 [31] = assay: Down regulation of DT1P1A10 gene expression in human HT-29 cells at IC50 after 48 hrs by cDNA microarray technique relative to control; method in brief: as §1
HT-29 [32] = assay: Down regulation of RXRB gene expression in human HT-29 cells at IC50 after 48 hrs by cDNA microarray technique relative to control
HT-29 [33] = assay: Down regulation of PRKAG1 gene expression in human HT-29 cells at IC50 after 48 hrs by cDNA microarray technique relative to control
MCF7 [34] = assay: Upregulation of GPR132 gene expression in human MCF7 cells at IC50 after 48 hrs by cDNA microarray technique relative to control
MCF7 [35] = assay: Down regulation of P2RY13 gene expression in human MCF7 cells at IC50 after 48 hrs by cDNA microarray technique relative to control
HT-29 [36] = assay: Down regulation of EML2 gene expression in human HT-29 cells at IC50 after 48 hrs by cDNA microarray technique relative to control; method in brief: as §1
HT-29 [37] = assay: Down regulation of FLJ23436 gene expression in human HT-29 cells at IC50 after 48 hrs by cDNA microarray technique relative to control; method in brief: as §1
HT-29 [38] = assay: Down regulation of DRD5 gene expression in human HT-29 cells at IC50 after 48 hrs by cDNA microarray technique relative to control; method in brief: as §1

SMILES: COC(CN(c1ccccc1CO)S(=O)(=O)c1ccccc1[N+](=O)[O-])n1cnc2ncnc(Cl)c21 (racemic)
- fold change (FC) (HT-29 [1]): 4.72
- fold change (FC) (HT-29 [2]): -2.21
- fold change (FC) (MCF7 [3]): -2.26
- fold change (FC) (MCF7 [4]): -2.06
- fold change (FC) (MCF7 [5]): 3.37
- fold change (FC) (MCF7 [6]): -2.01
- fold change (FC) (MCF7 [7]): -2.27
- fold change (FC) (MCF7 [8]): 2.21
- fold change (FC) (HT-29 [9]): -2.06
- fold change (FC) (HT-29 [10]): -2.22
- fold change (FC) (HT-29 [11]): -2.99
- fold change (FC) (HT-29 [12]): -2.25
- fold change (FC) (MCF7 [13]): -2.66
- fold change (FC) (HT-29 [14]): 2.15
- fold change (FC) (HT-29 [15]): -2.75
- fold change (FC) (MCF7 [16]): 2.09
- fold change (FC) (MCF7 [17]): -2.03
- fold change (FC) (HT-29 [18]): -2.96
- fold change (FC) (MCF7 [19]): -2.29

SMILES: O=C(OCC1c2ccccc2-c2ccccc21)N1CC(n2cnc3c(Cl)ncnc32)OCc2ccccc21 (racemic)
- fold change (FC) (MCF7 [20]): 4.84
- fold change (FC) (HT-29 [21]): -2.32
- fold change (FC) (HT-29 [22]): -2.12
- fold change (FC) (HT-29 [23]): -2.14
- fold change (FC) (HT-29 [24]): 2.06
- fold change (FC) (HT-29 [25]): -2.19
- fold change (FC) (MCF7 [26]): -3.01
- fold change (FC) (HT-29 [27]): 2.91
- fold change (FC) (HT-29 [28]): -2.27
- fold change (FC) (HT-29 [29]): -2.08
- fold change (FC) (HT-29 [30]): -2.13
- fold change (FC) (HT-29 [31]): -2.28
- fold change (FC) (HT-29 [32]): -2.1
- fold change (FC) (HT-29 [33]): -3.98
- fold change (FC) (MCF7 [34]): 2.1
- fold change (FC) (MCF7 [35]): -3.05
- fold change (FC) (HT-29 [36]): -2.82
- fold change (FC) (HT-29 [37]): -2.2
- fold change (FC) (HT-29 [38]): -2.3
